The assay concerns the target T1, 15-LOX-2 (Homo sapiens, UniProt O15296).
T1 sequence (O15296 1-676): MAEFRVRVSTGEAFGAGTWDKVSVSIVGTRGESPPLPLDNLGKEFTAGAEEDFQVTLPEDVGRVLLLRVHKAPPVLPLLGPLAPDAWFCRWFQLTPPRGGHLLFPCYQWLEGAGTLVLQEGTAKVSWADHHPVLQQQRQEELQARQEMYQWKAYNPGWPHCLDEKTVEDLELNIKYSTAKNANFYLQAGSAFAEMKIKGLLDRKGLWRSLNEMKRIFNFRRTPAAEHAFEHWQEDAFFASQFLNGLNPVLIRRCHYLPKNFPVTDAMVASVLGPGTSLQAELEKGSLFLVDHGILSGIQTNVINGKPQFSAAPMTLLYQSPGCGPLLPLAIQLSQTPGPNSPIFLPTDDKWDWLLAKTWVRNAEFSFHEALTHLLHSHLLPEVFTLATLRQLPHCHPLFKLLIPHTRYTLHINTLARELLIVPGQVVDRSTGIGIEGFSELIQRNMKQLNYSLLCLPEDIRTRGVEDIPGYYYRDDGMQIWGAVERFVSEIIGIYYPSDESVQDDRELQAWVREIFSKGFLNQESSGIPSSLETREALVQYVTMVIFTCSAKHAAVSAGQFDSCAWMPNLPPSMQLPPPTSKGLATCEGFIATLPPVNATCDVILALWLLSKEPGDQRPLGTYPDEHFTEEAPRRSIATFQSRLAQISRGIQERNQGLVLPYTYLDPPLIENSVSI
Kind of assay: 96-well allosteric effector assay. It is filed as biochemical. The settings on record: for AA/GLA ratio (15-HETE/13-HOTrE(γ) peak area ratio): 4 µM AA and 16 µM GLA, ratio without effector 2.3 ± 0.1. The method in brief:
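15-LOX-2 (~150 nM final) is preincubated 30 s with the perdeuterated effector in 50 mM ammonium bicarbonate, pH 7.5, with 0.01% PPS detergent in 96-well plates. Turnover uses AA:GLA at 1:4 (20 µM total substrate), kept below 20% conversion. Plates are held at 4° C during HPLC-MS analysis, with products identified by MS/MS. The substrate preference is the 15-HETE/13-HOTrE(γ) peak-area ratio.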

Turning to `[2H]C(C([2H])=C([2H])C([2H])(O)C([2H])([2H])C([2H])([2H])C([2H])([2H])C([2H])([2H])C([2H])([2H])[2H])=C([2H])C([2H])([2H])C([2H])([2H])C([2H])([2H])C([2H])([2H])C([2H])([2H])C([2H])([2H])C([2H])([2H])C(=O)O` (stereo not drawn) [d30-13-HODE], the “AA/GLA ratio (15-HETE/13-HOTrE(γ) peak area ratio)” value reads like this: (10 µM d30-13-HODE) 1.4 ± 0.1; (20 µM d30-13-HODE) 1.1 ± 0.1. Also, the “effect on AA and GLA catalysis” value (based on standard curve for AA and GLA products, data not shown) is “reducing AA catalysis, but not affecting GLA catalysis significantly”.

The record behind these values is paper PMC4398643 (Analytical biochemistry, 2015).
